This note sets out measurements from ChEMBL document CHEMBL1134624, “Potent and selective ET-A antagonists. 1. Syntheses and structure-activity relationships of N-(6-(2-(aryloxy)ethoxy)-4-pyrimidinyl)sulfonamide derivatives” (J Med Chem, 2001).

Assay [1] concerns the target T1, Endothelin receptor type B (Homo sapiens, UniProt P24530).
T1 sequence (P24530 whole entry): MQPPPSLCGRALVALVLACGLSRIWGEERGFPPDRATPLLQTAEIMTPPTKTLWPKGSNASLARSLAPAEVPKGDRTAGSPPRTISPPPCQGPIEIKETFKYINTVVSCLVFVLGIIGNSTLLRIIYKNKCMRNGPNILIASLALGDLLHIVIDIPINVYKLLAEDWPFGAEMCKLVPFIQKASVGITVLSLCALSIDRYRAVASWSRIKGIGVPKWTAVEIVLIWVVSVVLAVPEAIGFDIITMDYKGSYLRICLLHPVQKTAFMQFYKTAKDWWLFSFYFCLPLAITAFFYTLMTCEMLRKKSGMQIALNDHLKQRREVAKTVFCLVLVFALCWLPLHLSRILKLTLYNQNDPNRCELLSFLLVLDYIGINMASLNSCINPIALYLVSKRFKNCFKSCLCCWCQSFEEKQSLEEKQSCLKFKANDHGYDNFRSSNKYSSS
Briefly: Ability to inhibit specific binding of [125I]- -ET-1 to human GH cells which express endothelin B receptor. The class given is cell-based.

Assay [2] deals with T2, Endothelin-1 receptor (Sus scrofa, UniProt Q29010).
T2 sequence (Q29010 whole entry): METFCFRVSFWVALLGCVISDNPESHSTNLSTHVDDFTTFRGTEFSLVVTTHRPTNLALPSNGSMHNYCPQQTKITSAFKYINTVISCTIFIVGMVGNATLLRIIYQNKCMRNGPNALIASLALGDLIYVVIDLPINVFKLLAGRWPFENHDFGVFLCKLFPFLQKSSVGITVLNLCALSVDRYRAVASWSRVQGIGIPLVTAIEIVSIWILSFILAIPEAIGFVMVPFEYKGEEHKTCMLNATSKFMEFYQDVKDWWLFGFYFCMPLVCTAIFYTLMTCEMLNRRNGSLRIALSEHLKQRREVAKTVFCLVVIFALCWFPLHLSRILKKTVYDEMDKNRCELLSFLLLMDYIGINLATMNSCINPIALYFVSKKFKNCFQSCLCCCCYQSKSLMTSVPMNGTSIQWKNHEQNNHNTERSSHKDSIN
Briefly: In vitro inhibition of [125I]ET1 binding to Endothelin A receptor in porcine aortic membrane from endothelial cells. The class given is cell membranes. As to conditions: in the assay text read “with endothelium removed” for “from endothelial cells”. Put shortly: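 Endothelium-free porcine aorta homogenized in 10 mM MOPS (pH 7.4) with 20% sucrose. Membranes spun 1000g 15 min, then supernatant 90000g 45 min, and resuspended in 5 mM HEPES-Tris. Incubated with 20 pM final 125I-ET-1 and graded compound concentrations in 50 mM Tris-HCl pH 7.4, 0.1% BSA, protease inhibitors, EDTA, 2 h at 25 °C. Filtered, washed, gamma-counted.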

For assay [3], the target named is T3, Endothelin-1 receptor (Rattus norvegicus, UniProt P26684).
T3 sequence (P26684 whole entry): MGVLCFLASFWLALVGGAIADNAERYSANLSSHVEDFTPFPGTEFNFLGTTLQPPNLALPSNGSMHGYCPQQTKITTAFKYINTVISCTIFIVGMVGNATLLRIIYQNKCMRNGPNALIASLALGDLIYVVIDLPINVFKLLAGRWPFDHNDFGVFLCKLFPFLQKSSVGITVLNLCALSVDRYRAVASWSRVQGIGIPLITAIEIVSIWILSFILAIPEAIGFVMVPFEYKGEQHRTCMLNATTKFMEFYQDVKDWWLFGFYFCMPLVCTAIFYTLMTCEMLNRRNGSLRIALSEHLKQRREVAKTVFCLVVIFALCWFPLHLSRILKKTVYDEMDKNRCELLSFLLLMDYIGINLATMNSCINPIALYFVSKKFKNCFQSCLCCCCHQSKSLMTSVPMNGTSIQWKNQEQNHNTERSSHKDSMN
As to the kind of experiment: In vitro for specific binding of [125I]ET1 to A10 cell expressed in endothelin A receptor. The assay is classed as cell-based.

Assay [4] addresses T1, Endothelin receptor type B. Briefly: In vitro for specific binding of [125I]ET1 to GHcell expressed in Endothelin B receptor.

As to `COc1cccc(Oc2c(NS(=O)(=O)c3ccc(C(C)(C)C)cc3)ncnc2OCCO)c1`, the half-maximal inhibitory concentration (IC50) (commonly the point on the concentration scale where inhibition reaches its midpoint) is 1100 nM in assay [1], 160 nM at Endothelin-1 receptor [2] and 230 nM on Endothelin-1 receptor [3].
Regarding `Cc1ccc(-c2c(NS(=O)(=O)c3ccc(C(C)(C)C)cc3)ncnc2OCCOc2ncc(-c3ccco3)cn2)cc1`, the IC50 in assay [4] came out at 7 nM.
`CSc1cnc(OCCOc2ncnc(NS(=O)(=O)c3ccc(C(C)(C)C)cc3)c2-c2ccc(C)cc2)nc1` showed an IC50 in assay [4] of 220 nM.
Same read-out and setting: as for `Cc1ccc(-c2c(NS(=O)(=O)c3ccc(C(C)(C)C)cc3)ncnc2OCCOc2ncc(-c3cccs3)cn2)cc1`, the figure is 3.8 nM; as for `Cc1ccc(-c2c(NS(=O)(=O)c3ccc(C(C)(C)C)cc3)ncnc2OCCOc2ncc(Br)cn2)cc1`, 38 nM.
Regarding `COc1ccccc1Oc1c(NS(=O)(=O)c2ccc(C(C)(C)C)cc2)nc(-c2ncccn2)nc1OCCO` [BOSENTAN SODIUM], the values for the 50% inhibitory concentration (IC50) at Endothelin-1 receptor [2] and on Endothelin-1 receptor [3] were 7.5 nM and 1.4 nM, respectively.
